Results reported in ChEMBL document CHEMBL1154887, “Pycnanthulignenes A-D, antimicrobial cyclolignene derivatives from the roots of Pycnanthus angolensis” (2010).
In brackets after ≈: the same amount, converted by molar mass.

Key:
Staphylococcus aureus [1] = assay: Antibacterial activity against methicillin-resistant Staphylococcus aureus LMP 805 after 30 mins by microbroth dilution method; assay type: functional
Summary of the method: (§1)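 Microbroth dilution MIC, done in three independent repeats. After incubation, 0.2 mg/mL p-iodonitrotetrazolium chloride was added and plates were held at 37 °C for 30 min. Viable cells reduce the yellow dye to pink.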

Escherichia coli [2] = assay: Antibacterial activity against beta lactamase positive Escherichia coli LMP 701 after 30 mins by microbroth dilution method; assay type: functional
Summary of the method: (§2)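 Microbroth dilution, run three times. After incubation, 0.2 mg/mL p-iodonitrotetrazolium chloride was added and plates were held 30 min at 37 °C. Viable cells reduce the yellow dye to pink. MIC is the lowest concentration that prevented the colour change and gave complete growth inhibition.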

Shigella dysenteriae [3] = assay: Antibacterial activity against beta lactamase positive Shigella dysenteriae LMP 606 after 30 mins by microbroth dilution method; assay type: functional; summary of the method: as §1
Klebsiella pneumoniae [4] = assay: Antibacterial activity against beta ampicillin resistant Klebsiella pneumoniae LMP 803 after 30 mins by microbroth dilution method; assay type: functional; summary of the method: as §1
Pseudomonas aeruginosa [5] = assay: Antibacterial activity against beta carbenicillin resistant Pseudomonas aeruginosa LMP 804 after 30 mins by microbroth dilution method; assay type: functional; summary of the method: as §1
Salmonella enterica [6] = assay: Antibacterial activity against chloramphenicol-resistant Salmonella typhi LMP 706 after 30 mins by microbroth dilution method; assay type: functional, Salmonella enterica subsp. enterica serovar Typhi; summary of the method: as §1
Citrobacter freundii [7] = assay: Antibacterial activity against chloramphenicol-resistant Citrobacter freundii LMP 802 after 30 mins by microbroth dilution method; assay type: functional; summary of the method: as §1
Candida albicans [8] = assay: Antifungal activity against Candida albicans LMP 709U […] by microbroth dilution method; assay type: functional; summary of the method: as §2
Microsporum audouinii [9] = assay: Antifungal activity against Microsporum audouinii LMP 725D after 30 mins by microbroth dilution method; assay type: functional; summary of the method: as §2
Staphylococcus aureus [10] = assay: Antibacterial activity against methicillin-resistant Staphylococcus aureus LMP 805 after 24 hrs by microbroth dilution method; assay type: functional
Summary of the method: (§3)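 For MMC, wells with no colour change after the INT step of the microbroth dilution assay were subcultured onto MHA agar and incubated at 37 °C for 24 h. MMC is the lowest concentration giving no growth after subculture. The assay was repeated three times.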

Escherichia coli [11] = assay: Antibacterial activity against beta lactamase positive Escherichia coli LMP 701 after 24 hrs by microbroth dilution method; assay type: functional
Summary of the method: (§4)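 Minimal microbicidal concentration taken after the microbroth dilution MIC assay. MMC is the lowest concentration giving no growth after subculture.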

Shigella dysenteriae [12] = assay: Antibacterial activity against beta lactamase positive Shigella dysenteriae LMP 606 after 24 hrs by microbroth dilution method; assay type: functional; summary of the method: as §3
Klebsiella pneumoniae [13] = assay: Antibacterial activity against beta ampicillin resistant Klebsiella pneumoniae LMP 803 after 24 hrs by microbroth dilution method; assay type: functional; summary of the method: as §3
Pseudomonas aeruginosa [14] = assay: Antibacterial activity against beta carbenicillin resistant Pseudomonas aeruginosa LMP 804 after 24 hrs by microbroth dilution method; assay type: functional; summary of the method: as §3
Candida albicans [15] = assay: Antifungal activity against Candida albicans LMP 709U after 24 hrs by microbroth dilution method; assay type: functional; summary of the method: as §4
Microsporum audouinii [16] = assay: Antifungal activity against Microsporum audouinii LMP 725D after 24 hrs by microbroth dilution method; assay type: functional; summary of the method: as §4
Salmonella enterica [17] = assay: Antibacterial activity against chloramphenicol-resistant Salmonella typhi LMP 706 after 24 hrs by microbroth dilution method; assay type: functional, Salmonella enterica subsp. enterica serovar Typhi; summary of the method: as §3
Citrobacter freundii [18] = assay: Antibacterial activity against chloramphenicol-resistant Citrobacter freundii LMP 802 after 24 hrs by microbroth dilution method; assay type: functional; summary of the method: as §3
[19] = Salmonella enterica subsp. enterica serovar Typhi

Compound	MIC (Staphylococcus aureus [1]; LMP 805, 0.5 h)	MIC (Escherichia coli [2]; LMP 701, 0.5 h)	MIC (Shigella dysenteriae [3]; LMP 606, 0.5 h)	MIC (Klebsiella pneumoniae [4]; LMP 803, 0.5 h)	MIC (Pseudomonas aeruginosa [5]; LMP 804, 0.5 h)	MIC (Salmonella enterica [6]; LMP 706, 0.5 h)	MIC (Citrobacter freundii [7]; LMP 802, 0.5 h)	MIC (Candida albicans [8])	MIC (Microsporum audouinii [9]; 0.5 h)	MMC (Staphylococcus aureus [10])	MMC (Escherichia coli [11])	MMC (Shigella dysenteriae [12])	MMC (Klebsiella pneumoniae [13])	MMC (Pseudomonas aeruginosa [14])	MMC (Candida albicans [15])	MMC (Microsporum audouinii [16])	MMC (Citrobacter freundii [18])	also measured
COc1cc2c(cc1OC)[C@H](c1ccc(O)cc1)[C@@H](C)C(C)=C2 [PYCNANTHULIGNENE A]	9.76 µg/mL (≈ 31.4 µM)	19.5 µg/mL (≈ 62.8 µM)	39.1 µg/mL (≈ 126 µM)	78.1 µg/mL (≈ 252 µM)	78.1 µg/mL (≈ 252 µM)	19.5 µg/mL (≈ 62.9 µM)	39.1 µg/mL (≈ 126 µM)	19.5 µg/mL (≈ 62.9 µM)	39.1 µg/mL (≈ 126 µM)	19.53 µg/mL	39.1 µg/mL	78.1 µg/mL	>78.12 µg/mL	>78.12 µg/mL	39.06 µg/mL	78.12 µg/mL	–	–
COc1ccc(-c2c(C)c(C)cc3cc4c(cc23)OCO4)cc1 [PYCNANTHULIGNENE C]	19.5 µg/mL (≈ 63.7 µM)	19.5 µg/mL (≈ 63.7 µM)	39.1 µg/mL (≈ 128 µM)	78.1 µg/mL (≈ 255 µM)	> 78.1 µg/mL	39.1 µg/mL (≈ 127 µM)	39.1 µg/mL (≈ 127 µM)	19.5 µg/mL (≈ 63.7 µM)	39.1 µg/mL (≈ 127 µM)	39.1 µg/mL	78.1 µg/mL	>78.1 µg/mL	>78.1 µg/mL	>78.12 µg/mL	39.06 µg/mL	78.1 µg/mL	78.12 µg/mL	MMC (Salmonella enterica [17]): 78.12 µg/mL
GENTAMICIN	–	–	–	–	–	–	–	–	–	–	–	–	–	–	–	–	–	MIC (Staphylococcus aureus [1]): 4.88 µg/mL; MIC (Escherichia coli [2]): 4.88 µg/mL; MIC (Shigella dysenteriae [3]): 4.88 µg/mL; MIC (Klebsiella pneumoniae [4]): 19.5 µg/mL; MIC (Pseudomonas aeruginosa [5]): > 9.76 µg/mL; MIC (Salmonella enterica [6]; [19]): 9.76 µg/mL; MIC (Citrobacter freundii [7]): 4.88 µg/mL; MIC (Microsporum audouinii [9]): 4.88 µg/mL
NYSTATIN	–	–	–	–	–	–	–	–	–	–	9.8 µg/mL	9.8 µg/mL	19.5 µg/mL	19.5 µg/mL	9.8 µg/mL	9.8 µg/mL	9.8 µg/mL	MMC (Salmonella enterica [17]; [19]): 19.5 µg/mL
